This is an account of results in publication PMC3162318 (Journal of biomolecular screening, 2011).

As usually defined, the IC50 is the concentration that inhibits the measured activity by half. Higher therefore signals weaker potency.

The target of one test is T1, TRβ-SRC2-2 interaction (hTRβ LBD, SRC2-2 Texas Red peptide) (Homo sapiens, UniProt P10828).
T1 sequence (P10828 209-461): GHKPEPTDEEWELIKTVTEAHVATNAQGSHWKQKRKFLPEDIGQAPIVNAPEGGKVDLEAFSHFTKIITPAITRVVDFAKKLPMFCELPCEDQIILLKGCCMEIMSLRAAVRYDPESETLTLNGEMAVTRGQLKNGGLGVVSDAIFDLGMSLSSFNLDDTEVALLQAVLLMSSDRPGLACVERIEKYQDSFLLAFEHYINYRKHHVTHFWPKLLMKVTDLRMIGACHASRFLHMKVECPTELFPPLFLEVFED
In words: TRβ-SRC2-2 fluorescence polarization qHTS. The test is classed as binding. To be noted: six concentrations up to 92 μM; FP inhibition.
As for `CS(=O)(=O)c1ccc(C(=O)OCC(=O)NC2CCS(=O)(=O)C2)cc1[N+](=O)[O-]` (stereo not shown) [MLS000336487-01], the “activity in the qHTS (active/inactive)” value is “inactive”.
As to `CS(=O)(=O)c1ccc(C(=O)OCC(=O)NC23CC4CC(CC(C4)C2)C3)cc1[N+](=O)[O-]` [MLS000389544-01], the “activity in the qHTS (active/inactive)” value is “active”.
The same measure, in the same setting: in the case of `CC(=O)c1cccc(NC(=O)COC(=O)c2ccc(S(C)(=O)=O)c([N+](=O)[O-])c2)c1` [MLS000517219-01] it was “inactive”; in that of `COc1cc(C(=O)OCC(=O)NC(=O)C2CCCCC2)ccc1OC(F)F` [MLS000517502-01], “loss of the activity”; in that of `CS(=O)(=O)c1ccc(C(=O)OCC(=O)NC(=O)C2CCCCC2)cc1[N+](=O)[O-]` [MLS000517530-01], “active”.
As to `O=C(COC(=O)c1ccncc1)NC(=O)C1CCCCC1` [MLS000565662-01], the “activity in the qHTS (active/inactive)” value is reported as “loss of the activity”.
For the compound `O=C(COC(=O)c1ccc(Cl)cc1O)NC(=O)C1CCCCC1` [MLS000776485-01], the “activity in the qHTS (active/inactive)” value was “loss of the activity”.
`CS(=O)(=O)c1ccc(C(=O)OCc2nnc(-c3ccc(Cl)cc3)o2)cc1[N+](=O)[O-]` [MLS001003284-01]: the “activity in the qHTS (active/inactive)” value is “inactive”.
Consider `CC(CCc1ccccc1)NC(=O)COC(=O)c1ccc(S(C)(=O)=O)c([N+](=O)[O-])c1` (stereo not shown) [MLS001003365-01], for which the “activity in the qHTS (active/inactive)” value was “active”.
Same read-out and setting: then `CS(=O)(=O)c1ccc(C(=O)OCc2nnc(-c3ccccc3)o2)cc1[N+](=O)[O-]` [MLS001010708-01], with “inactive”; and `Cc1ccccc1NC(=O)COC(=O)c1ccc(S(C)(=O)=O)c([N+](=O)[O-])c1` [MLS001017631-01], with “inactive”.

In the next test the target is T1, TRβ-SRC2-2 interaction (hTRβ LBD, SRC2-2 Texas Red peptide).
Experiment: not given
The test is classed as binding. The conditions noted are these: confirmation, independent samples, Texas Red fluoroprobe. The method in brief: (§1)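 Talon-purified TRβ (eluted with T3), 0.6 uM, with 20 nM SRC2-2 peptide carrying an N-terminal Texas Red or fluorescein label, in pH 7.4 Tris buffer with 1 µM T3 and 4% DMSO. Test compound was given as 10 three-fold dilutions, top 130 µM, then incubated 3 h at ambient temperature. Polarization was read at 555/632 nm (Texas Red) or 480/535 nm (fluorescein). mP was normalized to DMSO wells with and without TRβ, and concentration-response curves were fitted.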
For the compound `CN1CC[C@@]2(C)c3cc(O)ccc3N(C)[C@H]2O1` [geneseroline], the IC50 is greater than 30 µM.

The target of the next test is T2, TRβ-SRC2-2 interaction (hTRβ LBD, SRC2-2 fluorescein peptide) (Homo sapiens, UniProt P10828).
T2 sequence (P10828 209-461): T1 sequence (P10828 209-461)
Experiment: not given
The test is classed as binding. The conditions noted are these: confirmation, independent samples, fluorescein fluoroprobe. In short, it runs like this: as §1
In turn, `CN1CC[C@@]2(C)c3cc(O)ccc3N(C)[C@H]2O1` [geneseroline] returned an IC50 greater than 30 µM.
